Among the data in ChEMBL document CHEMBL4190239, “A novel structural class of coumarin-chalcone fibrates as PPARα/γ agonists with potent antioxidant activities: Design, synthesis, biological evaluation and molecular docking studies” (Eur J Med Chem, 2017) are IC50, fold change (FC) and EC50 values, retold here.

Assay [1] is described as follows: Antioxidant activity assessed as ABTS radical scavenging activity after 30 mins. Format: functional.
For assay [2], the target named is T1, Peroxisome proliferator-activated receptor gamma (Homo sapiens) (UniProt P37231).
T1 sequence (whole entry): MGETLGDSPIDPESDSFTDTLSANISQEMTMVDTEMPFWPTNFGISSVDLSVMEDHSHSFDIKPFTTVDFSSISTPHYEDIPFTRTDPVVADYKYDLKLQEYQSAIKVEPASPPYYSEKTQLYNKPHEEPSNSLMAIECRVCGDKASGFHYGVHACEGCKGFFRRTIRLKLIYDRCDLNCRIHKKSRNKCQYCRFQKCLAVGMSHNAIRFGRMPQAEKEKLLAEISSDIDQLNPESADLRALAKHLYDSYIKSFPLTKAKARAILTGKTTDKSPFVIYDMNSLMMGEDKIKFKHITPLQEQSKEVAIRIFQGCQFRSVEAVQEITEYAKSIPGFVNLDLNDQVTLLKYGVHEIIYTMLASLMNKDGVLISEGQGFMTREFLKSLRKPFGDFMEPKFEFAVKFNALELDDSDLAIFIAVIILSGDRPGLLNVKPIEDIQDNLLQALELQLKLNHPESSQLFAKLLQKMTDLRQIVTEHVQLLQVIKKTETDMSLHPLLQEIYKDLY
As to the kind of experiment: Agonist activity at GAL4-fused PPARgamma LBD (unknown origin) expressed in HEK293 cells assessed as receptor transactivation at 10 uM after 18 hrs by dual luciferase reporter gene assay. The assay is classed as cell-based. Summed up:
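HEK293 grown in DMEM/10% FBS to 70–80% confluence, plated, switched to FCS-free medium, transiently transfected per well with GAL4-PPARγLBD plasmid (30 ng), reporter (50 ng), renilla normalization vector (20 ng) and pGEM carrier (40 ng). Ligand added 8 h post-transfection for 18 h; firefly and renilla luciferase read by dual-luciferase kit; activation expressed as fold.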
(In general: A reporter such as luciferase makes a cellular process visible.)

Assay [3] addresses T2, Peroxisome proliferator-activated receptor gamma (Homo sapiens, UniProt P37231).
T2 sequence (P37231 whole entry): T1 sequence (whole entry)
The assay can be described thus: Agonist activity at GAL4-fused PPARgamma LBD (unknown origin) expressed in HEK293 cells assessed as receptor transactivation after 18 hrs by dual luciferase reporter gene assay. Format: cell-based.

The target in assay [4] is T3, Peroxisome proliferator-activated receptor alpha (Homo sapiens, UniProt Q07869).
T3 sequence (Q07869 whole entry): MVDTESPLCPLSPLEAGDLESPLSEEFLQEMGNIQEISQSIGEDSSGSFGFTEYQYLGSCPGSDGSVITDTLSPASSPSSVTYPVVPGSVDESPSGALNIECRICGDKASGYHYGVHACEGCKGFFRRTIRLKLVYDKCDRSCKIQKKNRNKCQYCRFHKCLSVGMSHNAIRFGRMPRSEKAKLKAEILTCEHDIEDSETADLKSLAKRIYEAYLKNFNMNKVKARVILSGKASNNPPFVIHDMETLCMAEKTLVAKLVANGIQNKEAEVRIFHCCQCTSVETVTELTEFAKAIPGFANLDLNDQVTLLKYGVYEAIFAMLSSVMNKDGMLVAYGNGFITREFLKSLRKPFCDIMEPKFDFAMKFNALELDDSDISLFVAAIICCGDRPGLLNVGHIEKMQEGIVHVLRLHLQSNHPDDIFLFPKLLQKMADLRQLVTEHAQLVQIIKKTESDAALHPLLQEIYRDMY
As to the kind of experiment: Agonist activity at GAL4-fused PPARalpha LBD (unknown origin) expressed in HEK293 cells assessed as receptor transactivation after 18 hrs by dual luciferase reporter gene assay. Format: cell-based.

Broadly, the IC50 is the concentration that gives 50% inhibition. On to `CCOC(=O)C(C)(C)Oc1ccc(C(=O)C2Cc3c(ccc4ccccc34)OC2=O)cc1` (stereo not given), for which the IC50 in assay [1] turned out to be 15 µM. Also, the fold change (FC) in assay [2] was 1.05.
By EC50 is commonly meant the concentration at which the effect is half-maximal. Take `CCOC(=O)C(C)(C)Oc1ccc(C(=O)c2cc3cc(N)ccc3oc2=O)cc1`: the EC50 result in assay [3] (hek293) and in assay [4] (hek293) was “Not Active” throughout. For the same compound, in assay [1], the IC50 was > 100 µM.
With `CC(C)(Oc1ccc(C(=O)c2cc3ccccc3oc2=O)cc1)C(=O)O`, the EC50 was 3.67 µM in assay [3] (read-out: EC50) and 11 µM in assay [4] (read-out: EC50). Also, the IC50 in assay [1] is > 100 µM.
In the case of `CC(C)(Oc1ccc(C(=O)c2cc3c(ccc4ccccc43)oc2=O)cc1)C(=O)O`, the EC50 in assay [3] (read-out: EC50) is 56.7 µM; in assay [4] (hek293), “Not Active”. The IC50 in assay [1] was > 100 µM.
`CCOC(=O)C(C)(C)Oc1ccc(C(=O)c2cc3ccccc3oc2=O)cc1`: the figures for the EC50 in assay [3] (read-out: EC50) and in assay [4] (read-out: EC50) were 5.19 µM and 12.7 µM, respectively. In assay [1], the IC50 was > 100 µM.
Take `CCOC(=O)C(C)(C)Oc1ccc(C(=O)c2cc3cc([N+](=O)[O-])ccc3oc2=O)cc1`: the EC50 in assay [3] (read-out: EC50) was 0.91 µM; in assay [4] (read-out: EC50) it was 6.99 µM. Besides, the IC50 in assay [1] came to 18.6 µM.
Take `CCOC(=O)C(C)(C)Oc1ccc(C(=O)c2cc3cc(OC)c(OC)cc3oc2=O)cc1`: the IC50 in assay [1] is > 100 µM. Further, in assay [2], the fold change (FC) stood at 1.01.
In the case of `CCOC(=O)C(C)(C)Oc1ccc(C(=O)c2cc3c(ccc4ccccc43)oc2=O)cc1`, the IC50 in assay [1] was > 100 µM. Besides, in assay [2], the fold change (FC) amounted to 0.83.
As for `Cc1c(C)c2c(c(C)c1O)CCC(C)(C(=O)O)O2` (stereo not given) [TROLOX], the IC50 in assay [1] stood at 24.8 µM.
For the compound `CCOC(=O)C(C)(C)Oc1ccc(C(=O)C2Cc3ccccc3OC2=O)cc1` (stereo not given), the EC50 in assay [3] (read-out: EC50) is 39.7 µM; in assay [4] (hek293), “Not Active”. Besides, the 50% inhibitory concentration (IC50) in assay [1] stood at 9.4 µM.
On to `CCOC(=O)C(C)(C)Oc1ccc(C(=O)c2cc3cc(C(C)(C)C)cc(C(C)(C)C)c3oc2=O)cc1`, for which the IC50 in assay [1] is > 100 µM. Moreover, the fold change (FC) in assay [2] stood at 0.81.
Consider `CCOC(=O)C(C)(C)Oc1ccc(C(=O)c2cc3cc(C)ccc3oc2=O)cc1`, for which the IC50 in assay [1] was 8.51 µM. Further, in assay [2], the fold change (FC) worked out at 1.01.
As for `CCOC(=O)C(C)(C)Oc1ccc(C(=O)c2cc3cc(Cl)ccc3oc2=O)cc1`, the IC50 in assay [1] was > 100 µM. Besides, in assay [2], the fold change (FC) came out at 0.95.
For `CCOC(=O)C(C)(C)Oc1ccc(C(=O)c2cc3cc(F)ccc3oc2=O)cc1`, the EC50 result in assay [3] (hek293) and in assay [4] (hek293) was “Not Active” in each case. In assay [1], the IC50 was > 100 µM.
On to `CCOC(=O)C(C)(C)Oc1ccc(C(=O)C2Cc3cc(C)ccc3OC2=O)cc1` (stereo not given), for which the IC50 in assay [1] worked out at 10.3 µM. Besides, in assay [2], the fold change (FC) is 0.8.
The like results for `Cc1ccc2oc(=O)c(C(=O)c3ccc(OC(C)(C)C(=O)O)cc3)cc2c1` were, in that order, > 100 µM and 1.04.
As for `CCOC(=O)C(C)(C)Oc1ccc(C(=O)C2Cc3cc(OC)c(OC)cc3OC2=O)cc1` (stereo not given), the IC50 in assay [1] worked out at 17.1 µM. Further, the fold change (FC) in assay [2] came to 0.9.
